Measurements: PubChem BioAssay
Activity calls are given as the source filed them.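 Rule for the calls, unless noted: active = viability at or below 30% in both replicate assays; inconclusive = viability at or below 30% in just one of the two assays; inactive = the rest.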

Legend:
[1] = reduced viability of SK-BR-3 breast cancer cells – cell-based, 24 h, human, pilot screen (AID 572;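 active = viability at or below 10% of carrier control in both of two separate runs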;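 note: compound exposure lasted between 18 and 24 h rather than exactly 24 h; 100% = carrier-treated control wells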); settings: SK-BR-3 viability, CellTiter-Glo luminescence, at 10 µM, stronger effect = lower value
[2] = HUVEC growth inhibition – cell-based, human, primary screen (AID 575); settings: HUVEC proliferation, CellTiter-Glo luminescence, 72 h; at 10 µM; stronger effect = lower value;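 note: 100% = median of untreated cell wells with 0.1% DMSO on each plate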
Summary of the method: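 Test system: primary human umbilical vein endothelial cells; medium: endothelial basal medium with 2% FBS plus growth supplements; dosing: 10 µM compound only; times: 72 h treatment at 37 °C; signal: CTG luminescence; read-out: % viability relative to median vehicle-well signal on each plate; control set: vehicle and MePR control wells; plate: 384-well, collagen-coated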

[3] = H69AR cell proliferation blockers – human, duplicate replicates, primary screen (AID 580;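 active = viability at or under a set limit in both replicates, limit being median viability minus 3 SD, cut at about 48% in these data, passing the limit was not always enough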;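 note: 100% = mean luminescence of untreated wells and 0% = no signal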); settings: H69AR lung tumor cells viability, ATP luminescence, 72 h; at 10 µM; stronger effect = lower value
[4] = MRP1 drug-resistance reversers in H69AR cells – cell-based, doxorubicin co-treatment, pilot screen (AID 601;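 active = viability loss from added drug above about 55%, and viability with drug at most 40%, in both replicates, limit read from the data, passing the limit was not always enough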); settings: CellTiter-Glo, 72 h, at 10 µM; for differential viability (reversal): stronger effect = higher value
[5] = yeast transport mutant growth inhibition pilot in 384-well plates, post-Golgi transport modulator project (AID 636; in the data active = inhibition above about 31%); settings: absorbance 615 nm, about 18 h, stronger effect = higher value
[6] = growth suppression of yeast trafficking mutant, preliminary HTS, modulators of trafficking downstream of Golgi apparatus project, 1536-format plate, OD 615 nm (AID 637; in the data active = inhibition above about 30%); settings: yeast transport mutant growth, absorbance 615 nm, 18 h; stronger effect = higher value
[7] = H69AR cells + 2 uM doxorubicin, measured here: viability with 2 uM doxorubicin, stronger effect = lower value
[8] = H69AR cells, compound alone cytotoxicity

Row | Structure (SMILES) | viability [1] | viability [2] | viability [3] | differential viability (reversal) ([4]; H69AR cells + 2 uM doxorubicin) | viability [4, 7] [%] | viability [4, 8] [%] | inhibition [5] | inhibition [6]
1 | O=C1C2CCCN2C(c2ccccc2)N1c1ccc(Cl)cc1 (stereo not drawn) | 110% (inactive) | 79.1% (inactive) | 104% (inactive) | 19% (inactive) | 85.2 | 104 | -4.67% (inactive) | -5.82% (inactive)
2 | O=C(NCC(=O)N(c1cccnc1)C(C(=O)NC1CCCCC1)c1cccnc1)c1ccco1 (stereo not drawn) | 111% (inactive) | 113% (inactive) | 109% (inactive) | 9.06% (inactive) | 99.9 | 109 | -3.07% (inactive) | 4.91% (inactive)
3 | O=C(Nc1ccon1)c1cccc(S(=O)(=O)N2CCCC2)c1 | 96% (inactive) | 99.5% (inactive) | 87.8% (inactive) | -10.9% (inactive) | 98.8 | 87.8 | -2.53% (inactive) | -0.55% (inactive)
4 | CC(=O)Nc1ccc(S(=O)(=O)N(C2=NCC(C)S2)c2ccccc2)cc1 (stereo not drawn) | 85% (inactive) | 80.3% (inactive) | 91.7% (inactive) | 1.89% (inactive) | 89.8 | 91.7 | -2.47% (inactive) | -4.35% (inactive)
5 | COc1ccc(C(=O)Nc2ccc(S(=O)(=O)Nc3onc(C)c3C)cc2)cc1 | 91% (inactive) | 108% (inactive) | 117% (inactive) | 23.6% (inactive) | 93.4 | 117 | -2.03% (inactive) | -0.91% (inactive)
6 | COC(=O)c1ccc(C2C(C#N)=C(N)Oc3cc(C)n(C)c(=O)c32)cc1 (stereo not drawn) | 104% (inactive) | 95.5% (inactive) | 97.8% (inactive) | 2.3% (inactive) | 95.4 | 97.8 | -0.82% (inactive) | -3.23% (inactive)
7 | Cc1cccc(C)c1-n1nnnc1SCSc1nnnn1-c1c(C)cccc1C | 92% (inactive) | 66.8% (inactive) | 72.1% (inactive) | -1.23% (inactive) | 73.3 | 72.1 | -7.81% (inactive) | -0.73% (inactive)
8 | Cc1cccc(C)c1NC(=O)COC(=O)c1nonc1N | 79% (inactive) | 108% (inactive) | 98.9% (inactive) | 4.63% (inactive) | 94.3 | 98.9 | -4.13% (inactive) | -7.09% (inactive)
9 | O=C(NCc1ccco1)c1cc2cc3ccc(Cl)cc3nc2o1 | 90% (inactive) | 21.4% (active) | 2.59% (active) | -0.39% (inactive) | 2.98 | 2.59 | -0.65% (inactive) | 0% (inactive)
10 | O=C(NCc1ccco1)c1cccc(S(=O)(=O)N2CCCCC2)c1 | 110% (inactive) | 99.3% (inactive) | 90.9% (inactive) | -5.04% (inactive) | 96 | 90.9 | 4.66% (inactive) | 8.73% (inactive)
11 | CN1C(=O)c2oc3ccccc3c(=O)c2C1c1ccccn1 (stereo not drawn) | 105% (inactive) | 87% (inactive) | 106% (inactive) | 11% (inactive) | 94.8 | 106 | -6.58% (inactive) | -1.09% (inactive)
12 | CC1CCc2c(sc3c2C2=NS(=O)(=O)CCN2C=N3)C1 (stereo not drawn) | 88.5% (inactive) | 107% (inactive) | 80.6% (inactive) | -7.62% (inactive) | 88.2 | 80.6 | -9.73% (inactive) | 3.81% (inactive)
13 | CCN(CC)S(=O)(=O)c1ccc(F)c(C(=O)NCCC(C)C)c1 | 82% (inactive) | 95% (inactive) | 90.9% (inactive) | 6.46% (inactive) | 84.4 | 90.9 | -0.54% (inactive) | -2.73% (inactive)
14 | COc1cc2c(cc1OC)CN(CC(=O)Nc1cccc(C)c1)CC2 | 117% (inactive) | 90.4% (inactive) | 93.1% (inactive) | 9.21% (inactive) | 83.9 | 93.1 | 0.14% (inactive) | -7.9% (inactive)
15 | COc1ccccc1NC(=O)N(Cc1ccco1)Cc1cc2cccc(C)c2[nH]c1=O | 90% (inactive) | 70.9% (inactive) | 75.8% (inactive) | 1.06% (inactive) | 74.7 | 75.8 | -8.27% (inactive) | -1.45% (inactive)
16 | CS(=O)(=O)N(CC(=O)N1CCc2ccccc2C1)c1ccc2c(c1)OCO2 | 129% (inactive) | 102% (inactive) | 102% (inactive) | 14.2% (inactive) | 87.8 | 102 | -1.04% (inactive) | 2.13% (inactive)
17 | CCN(CC)CCn1c(OC)cc(=O)[nH]c1=O | 93% (inactive) | 104% (inactive) | 101% (inactive) | 0.635% (inactive) | 99.9 | 101 | -10% (inactive) | -0.97% (inactive)
18 | CCOC(=O)c1c(C(F)(F)C(F)(F)C(F)(F)C(F)(F)F)n[nH]c1C | 63% (inactive) | 79.5% (inactive) | 76.8% (inactive) | 25.1% (inactive) | 51.7 | 76.8 | -5.75% (inactive) | 4% (inactive)

Row | Structure (SMILES) | viability [1] | viability [2] | viability [3] | differential viability (reversal) ([4]; H69AR cells + 2 uM doxorubicin) | viability [4, 7] [%] | viability [4, 8] [%] | inhibition [5] | inhibition [6]
19 | CCc1c(C)nc2ncnn2c1NCCc1ccc(OC)c(OC)c1 | 64% (inactive) | 103% (inactive) | 80.6% (inactive) | -0.53% (inactive) | 81.1 | 80.6 | -7.03% (inactive) | -0.18% (inactive)
20 | CN(C)c1ccc(NC(=O)c2ccncc2)c2ccccc12 | 113% (inactive) | 108% (inactive) | 101% (inactive) | 5.85% (inactive) | 95.2 | 101 | -7.43% (inactive) | -0.73% (inactive)
21 | OC1C=CSc2nc3ccccc3n21 (stereo not drawn) | 83.5% (inactive) | 79% (inactive) | 66.8% (inactive) | -8.25% (inactive) | 75 | 66.8 | -5.68% (inactive) | 1.8% (inactive)
22 | Cc1nc2ccc(S(=O)(=O)NCC(=O)N3CCc4ccccc4C3)cc2s1 | 87% (inactive) | 106% (inactive) | 93.5% (inactive) | 6.91% (inactive) | 86.6 | 93.5 | 2.47% (inactive) | 3.11% (inactive)
23 | CCOc1ccc(S(=O)(=O)N(C)C)cc1-c1nc2c(C(C)(C)C)nn(C)c2c(=O)[nH]1 | 99% (inactive) | 103% (inactive) | 78.9% (inactive) | 0.77% (inactive) | 78.1 | 78.9 | -2.03% (inactive) | -3.09% (inactive)
24 | CCOCCCNC(=O)C1CC(=O)N(C2CCCC2)C1 (stereo not drawn) | 98% (inactive) | 97.7% (inactive) | 94.6% (inactive) | 4.13% (inactive) | 90.5 | 94.6 | -0.91% (inactive) | 1.15% (inactive)
25 | Cc1nc(C)n(C(C)CC(=O)O)n1 (stereo not drawn) | 103% (inactive) | 127% (inactive) | 103% (inactive) | 5.71% (inactive) | 97.2 | 103 | -4% (inactive) | 1.27% (inactive)
26 | Cn1c(Cc2ccccc2)nnc1SCC(=O)N1CCOCC1 | 91% (inactive) | 95.6% (inactive) | 101% (inactive) | 6.17% (inactive) | 94.8 | 101 | -1.08% (inactive) | 28.7% (inactive)
27 | CCOC(=O)Cc1cc(=O)n2[nH]c(C)c(-c3ccc(OC)cc3)c2n1 | 103% (inactive) | 56.1% (inactive) | 92.6% (inactive) | 9.51% (inactive) | 83.1 | 92.6 | -4.34% (inactive) | -1% (inactive)
28 | Cc1cc(O)c(NC(=O)c2ccc(Br)o2)cc1C | 98% (inactive) | 71% (inactive) | 73.2% (inactive) | -15% (inactive) | 88.2 | 73.2 | -6.08% (inactive) | 1.5% (inactive)
29 | Cc1occc1C(=O)Nc1nnc(C2CCCCC2)s1 | 109% (inactive) | 93.1% (inactive) | 93.7% (inactive) | 14.1% (inactive) | 79.6 | 93.7 | -2.74% (inactive) | 10.7% (inactive)
30 | COc1cccc(C(=O)NC2=NCCS2)c1 | 109% (inactive) | 100% (inactive) | 96.7% (inactive) | 12.1% (inactive) | 84.6 | 96.7 | -4.11% (inactive) | 0.32% (inactive)
31 | NC(=O)N1c2ccccc2C=Cc2ccccc21 | 95% (inactive) | 79.4% (inactive) | 107% (inactive) | 9.74% (inactive) | 97.1 | 107 | -2.86% (inactive) | 3.17% (inactive)
32 | CC1=C(C(=O)N2CCOCC2)C(c2ccsc2)C2=C(CCCC2=O)N1 (stereo not drawn) | 96% (inactive) | 107% (inactive) | 90.4% (inactive) | -0.065% (inactive) | 90.5 | 90.4 | -2.47% (inactive) | 7.74% (inactive)
33 | COc1ccc(-c2noc(CSc3nc4ccccc4c(=O)n3-c3ccccc3)n2)cc1OC | 69% (inactive) | 110% (inactive) | 87.1% (inactive) | 6.39% (inactive) | 80.7 | 87.1 | -9.04% (inactive) | -0.55% (inactive)
34 | CN(C(=O)C1CCCO1)c1nnc(-c2ccncc2)s1 (stereo not drawn) | 81% (inactive) | 111% (inactive) | 100% (inactive) | 7.37% (inactive) | 92.7 | 100 | -3.24% (inactive) | -1.82% (inactive)
35 | NS(=O)(=O)c1cc2c(cc1Cl)NC(CSCc1ccccc1)=NS2(=O)=O | 115% (inactive) | 89.2% (inactive) | 92.6% (inactive) | 2.97% (inactive) | 89.6 | 92.6 | -4.29% (inactive) | 0.67% (inactive)
36 | COc1ccc(S(=O)(=O)NCCCN2CCOCC2)c2ccccc12 | 102% (inactive) | 101% (inactive) | 86.8% (inactive) | 5.68% (inactive) | 81.1 | 86.8 | -6.53% (inactive) | -0.18% (inactive)
